pIC50: −log10 of the molar value.
Columns and labels:
[1] = target: Histone deacetylase 1 (Homo sapiens, UniProt Q13547); test: Inhibition of recombinant HDAC1 assessed as inhibition of fluorogenic aminocoumarin release from substrate by trypsin-coupled biochemical assay
Summary of the method: (§1)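 Trypsin-coupled fluorogenic assay. Substrate is an acetylated lysine tripeptide amide-linked to aminocoumarin (AMC). HDAC deacetylation allows trypsin to release AMC, and the fluorescence increase is read. Compound was tested at various concentrations and normalized to a DMSO control. IC50 was derived by non-linear regression fit.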

[2] = target: Histone deacetylase 2 (Homo sapiens, UniProt Q92769); test: Inhibition of recombinant HDAC2 assessed as inhibition of fluorogenic aminocoumarin release from substrate by trypsin-coupled biochemical assay
[3] = target: Histone deacetylase 3 (Homo sapiens, UniProt O15379); test: Inhibition of recombinant HDAC3 assessed as inhibition of fluorogenic aminocoumarin release from substrate by trypsin-coupled biochemical assay; summary of the method: as §1
[4] = target: Histone deacetylase 4 (Homo sapiens, UniProt P56524); test: Inhibition of recombinant HDAC4 assessed as inhibition of fluorogenic aminocoumarin release from substrate by trypsin-coupled biochemical assay; summary of the method: as §1
[5] = target: Histone deacetylase 5 (Homo sapiens, UniProt Q9UQL6); test: Inhibition of recombinant HDAC5 assessed as inhibition of fluorogenic aminocoumarin release from substrate by trypsin-coupled biochemical assay; summary of the method: as §1
[6] = target: T1, Protein deacetylase HDAC6 (Homo sapiens, UniProt Q9UBN7); test: Inhibition of recombinant HDAC6 assessed as inhibition of fluorogenic aminocoumarin release from substrate by trypsin-coupled biochemical assay; summary of the method: as §1
T1 sequence (Q9UBN7 whole entry): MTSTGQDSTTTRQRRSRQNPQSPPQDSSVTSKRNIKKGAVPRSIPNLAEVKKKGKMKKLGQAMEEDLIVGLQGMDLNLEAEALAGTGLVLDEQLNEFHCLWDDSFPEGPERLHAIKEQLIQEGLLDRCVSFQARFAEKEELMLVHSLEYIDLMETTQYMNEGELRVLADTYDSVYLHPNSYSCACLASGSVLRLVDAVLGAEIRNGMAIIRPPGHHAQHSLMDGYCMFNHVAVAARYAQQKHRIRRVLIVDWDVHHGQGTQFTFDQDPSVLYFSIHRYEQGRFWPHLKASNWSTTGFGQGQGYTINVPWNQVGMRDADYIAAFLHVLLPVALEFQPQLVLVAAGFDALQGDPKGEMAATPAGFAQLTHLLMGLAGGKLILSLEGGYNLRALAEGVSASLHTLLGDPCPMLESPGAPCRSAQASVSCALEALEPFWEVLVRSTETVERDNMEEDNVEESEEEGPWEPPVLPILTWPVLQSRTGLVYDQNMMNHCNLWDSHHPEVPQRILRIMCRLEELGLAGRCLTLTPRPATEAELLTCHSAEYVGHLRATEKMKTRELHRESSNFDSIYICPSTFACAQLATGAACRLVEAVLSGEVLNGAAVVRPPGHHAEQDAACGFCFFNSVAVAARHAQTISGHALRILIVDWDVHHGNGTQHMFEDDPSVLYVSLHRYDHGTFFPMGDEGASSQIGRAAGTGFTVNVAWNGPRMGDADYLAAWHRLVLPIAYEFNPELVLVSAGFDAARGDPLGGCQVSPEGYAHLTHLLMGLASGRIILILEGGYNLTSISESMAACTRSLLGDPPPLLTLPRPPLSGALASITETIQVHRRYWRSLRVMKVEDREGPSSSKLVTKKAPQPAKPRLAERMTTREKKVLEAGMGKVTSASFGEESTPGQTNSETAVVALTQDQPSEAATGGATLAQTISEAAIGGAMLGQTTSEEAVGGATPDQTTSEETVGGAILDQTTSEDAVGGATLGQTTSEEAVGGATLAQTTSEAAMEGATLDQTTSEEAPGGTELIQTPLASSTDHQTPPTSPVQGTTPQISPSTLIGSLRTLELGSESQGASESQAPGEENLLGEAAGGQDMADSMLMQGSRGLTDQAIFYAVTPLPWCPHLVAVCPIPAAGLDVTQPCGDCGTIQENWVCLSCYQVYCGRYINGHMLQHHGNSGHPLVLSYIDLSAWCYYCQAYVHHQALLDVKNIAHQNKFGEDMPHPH

[7] = target: T2, Histone deacetylase 7 (Homo sapiens, UniProt Q8WUI4); test: Inhibition of recombinant HDAC7 assessed as inhibition of fluorogenic aminocoumarin release from substrate by trypsin-coupled biochemical assay
T2 sequence (Q8WUI4 whole entry): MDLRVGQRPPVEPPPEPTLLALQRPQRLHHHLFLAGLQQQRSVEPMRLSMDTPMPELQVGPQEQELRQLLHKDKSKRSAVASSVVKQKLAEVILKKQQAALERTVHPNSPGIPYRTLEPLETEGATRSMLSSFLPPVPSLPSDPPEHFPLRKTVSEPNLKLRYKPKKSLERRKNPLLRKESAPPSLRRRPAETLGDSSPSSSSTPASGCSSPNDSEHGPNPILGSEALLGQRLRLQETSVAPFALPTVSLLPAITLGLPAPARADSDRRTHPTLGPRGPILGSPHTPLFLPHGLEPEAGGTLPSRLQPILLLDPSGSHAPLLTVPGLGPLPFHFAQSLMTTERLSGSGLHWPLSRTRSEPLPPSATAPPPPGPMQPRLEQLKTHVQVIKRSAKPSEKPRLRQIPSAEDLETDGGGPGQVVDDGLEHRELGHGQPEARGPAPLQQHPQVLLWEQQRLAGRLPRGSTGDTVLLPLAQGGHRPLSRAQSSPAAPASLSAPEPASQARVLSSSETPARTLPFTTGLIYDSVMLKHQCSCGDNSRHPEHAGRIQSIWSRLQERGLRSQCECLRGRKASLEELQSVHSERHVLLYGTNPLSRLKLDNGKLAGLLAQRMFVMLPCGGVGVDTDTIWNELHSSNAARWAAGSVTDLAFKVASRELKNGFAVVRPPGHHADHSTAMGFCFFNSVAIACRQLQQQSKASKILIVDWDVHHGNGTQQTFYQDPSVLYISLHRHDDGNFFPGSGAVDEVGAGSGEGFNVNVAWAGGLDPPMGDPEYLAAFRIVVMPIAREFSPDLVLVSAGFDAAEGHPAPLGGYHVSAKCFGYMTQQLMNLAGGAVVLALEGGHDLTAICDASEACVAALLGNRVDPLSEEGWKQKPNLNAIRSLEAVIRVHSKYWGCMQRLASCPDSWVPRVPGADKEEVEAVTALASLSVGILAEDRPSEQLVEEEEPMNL

[8] = target: T3, Histone deacetylase 8 (Homo sapiens, UniProt Q9BY41); test: Inhibition of recombinant HDAC8 assessed as inhibition of fluorogenic aminocoumarin release from substrate by trypsin-coupled biochemical assay; summary of the method: as §1
T3 sequence (Q9BY41 whole entry): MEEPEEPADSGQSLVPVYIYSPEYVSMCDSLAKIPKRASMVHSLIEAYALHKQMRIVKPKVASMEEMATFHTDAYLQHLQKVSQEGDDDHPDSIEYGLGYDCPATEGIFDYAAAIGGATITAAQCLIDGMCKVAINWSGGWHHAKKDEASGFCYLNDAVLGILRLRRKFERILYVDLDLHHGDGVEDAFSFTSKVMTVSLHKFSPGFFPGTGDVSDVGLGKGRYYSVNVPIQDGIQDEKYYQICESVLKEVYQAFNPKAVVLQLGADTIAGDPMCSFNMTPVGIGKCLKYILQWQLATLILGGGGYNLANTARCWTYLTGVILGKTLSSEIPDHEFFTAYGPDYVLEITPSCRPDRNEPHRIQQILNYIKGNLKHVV

[9] = target: Histone deacetylase 9 (Homo sapiens, UniProt Q9UKV0); test: Inhibition of recombinant HDAC9 assessed as inhibition of fluorogenic aminocoumarin release from substrate by trypsin-coupled biochemical assay; summary of the method: as §1
Histone deacetylase 9, sequence (Q9UKV0 whole entry): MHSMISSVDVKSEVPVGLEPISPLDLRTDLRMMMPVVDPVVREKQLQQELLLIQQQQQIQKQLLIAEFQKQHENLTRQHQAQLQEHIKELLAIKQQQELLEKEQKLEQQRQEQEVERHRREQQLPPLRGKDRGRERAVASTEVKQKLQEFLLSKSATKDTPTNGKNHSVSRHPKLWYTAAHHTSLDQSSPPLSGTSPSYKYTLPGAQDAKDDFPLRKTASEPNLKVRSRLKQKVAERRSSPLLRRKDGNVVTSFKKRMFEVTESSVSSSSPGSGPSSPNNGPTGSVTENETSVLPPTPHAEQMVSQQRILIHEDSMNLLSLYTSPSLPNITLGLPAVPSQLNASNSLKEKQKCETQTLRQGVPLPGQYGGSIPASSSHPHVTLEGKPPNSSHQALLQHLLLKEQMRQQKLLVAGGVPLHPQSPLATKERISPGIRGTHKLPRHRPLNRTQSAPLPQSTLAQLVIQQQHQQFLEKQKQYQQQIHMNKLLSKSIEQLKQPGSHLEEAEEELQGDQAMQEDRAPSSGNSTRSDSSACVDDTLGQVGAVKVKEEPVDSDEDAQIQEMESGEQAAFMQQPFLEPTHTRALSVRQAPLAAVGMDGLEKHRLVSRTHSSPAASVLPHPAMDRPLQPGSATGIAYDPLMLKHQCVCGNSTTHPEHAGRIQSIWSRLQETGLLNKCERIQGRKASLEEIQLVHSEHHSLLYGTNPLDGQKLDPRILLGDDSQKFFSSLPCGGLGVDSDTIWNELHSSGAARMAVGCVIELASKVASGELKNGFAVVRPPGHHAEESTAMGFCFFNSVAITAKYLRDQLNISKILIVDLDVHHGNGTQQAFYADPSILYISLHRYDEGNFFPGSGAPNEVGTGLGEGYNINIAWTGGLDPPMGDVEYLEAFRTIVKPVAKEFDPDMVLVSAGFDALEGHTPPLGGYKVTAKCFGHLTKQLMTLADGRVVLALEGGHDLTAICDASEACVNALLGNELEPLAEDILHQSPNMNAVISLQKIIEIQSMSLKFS

Histone deacetylase 4, sequence (P56524 whole entry): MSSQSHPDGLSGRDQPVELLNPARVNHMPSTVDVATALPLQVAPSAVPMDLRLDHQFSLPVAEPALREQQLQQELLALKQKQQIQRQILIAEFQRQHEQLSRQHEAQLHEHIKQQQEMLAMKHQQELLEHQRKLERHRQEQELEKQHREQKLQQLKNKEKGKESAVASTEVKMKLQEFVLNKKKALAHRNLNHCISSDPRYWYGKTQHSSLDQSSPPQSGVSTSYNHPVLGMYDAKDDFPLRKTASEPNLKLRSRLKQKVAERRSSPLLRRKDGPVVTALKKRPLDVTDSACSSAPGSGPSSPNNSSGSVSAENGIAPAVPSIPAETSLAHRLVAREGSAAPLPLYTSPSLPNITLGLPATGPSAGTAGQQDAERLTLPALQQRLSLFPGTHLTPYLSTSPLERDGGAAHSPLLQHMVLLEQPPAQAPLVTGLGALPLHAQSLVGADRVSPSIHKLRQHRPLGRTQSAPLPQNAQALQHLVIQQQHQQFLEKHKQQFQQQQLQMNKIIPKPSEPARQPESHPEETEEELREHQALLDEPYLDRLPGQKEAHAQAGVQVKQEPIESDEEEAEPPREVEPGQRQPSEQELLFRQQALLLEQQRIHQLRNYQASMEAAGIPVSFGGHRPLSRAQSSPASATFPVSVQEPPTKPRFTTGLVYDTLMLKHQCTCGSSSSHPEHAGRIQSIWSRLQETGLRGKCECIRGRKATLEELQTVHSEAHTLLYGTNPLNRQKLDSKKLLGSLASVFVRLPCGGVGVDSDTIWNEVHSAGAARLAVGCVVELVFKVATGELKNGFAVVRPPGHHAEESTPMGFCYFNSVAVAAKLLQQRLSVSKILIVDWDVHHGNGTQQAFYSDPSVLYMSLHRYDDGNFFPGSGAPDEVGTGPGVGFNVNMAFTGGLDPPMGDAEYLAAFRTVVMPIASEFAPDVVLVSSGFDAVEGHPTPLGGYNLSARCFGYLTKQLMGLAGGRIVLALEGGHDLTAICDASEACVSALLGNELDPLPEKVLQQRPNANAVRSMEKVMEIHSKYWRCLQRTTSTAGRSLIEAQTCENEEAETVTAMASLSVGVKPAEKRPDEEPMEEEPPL
Histone deacetylase 3, sequence (O15379 whole entry): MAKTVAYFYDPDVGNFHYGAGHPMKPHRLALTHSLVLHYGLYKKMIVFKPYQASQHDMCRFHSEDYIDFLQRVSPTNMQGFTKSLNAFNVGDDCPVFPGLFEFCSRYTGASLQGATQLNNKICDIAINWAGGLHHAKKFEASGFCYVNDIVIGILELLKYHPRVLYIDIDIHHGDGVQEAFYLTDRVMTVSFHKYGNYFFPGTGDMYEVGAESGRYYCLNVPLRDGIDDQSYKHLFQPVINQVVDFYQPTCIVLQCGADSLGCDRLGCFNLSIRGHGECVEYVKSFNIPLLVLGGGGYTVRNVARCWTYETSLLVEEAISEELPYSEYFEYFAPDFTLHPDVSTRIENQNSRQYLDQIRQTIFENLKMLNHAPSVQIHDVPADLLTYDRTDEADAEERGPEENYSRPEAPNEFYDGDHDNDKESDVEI
Histone deacetylase 2, sequence (Q92769 whole entry): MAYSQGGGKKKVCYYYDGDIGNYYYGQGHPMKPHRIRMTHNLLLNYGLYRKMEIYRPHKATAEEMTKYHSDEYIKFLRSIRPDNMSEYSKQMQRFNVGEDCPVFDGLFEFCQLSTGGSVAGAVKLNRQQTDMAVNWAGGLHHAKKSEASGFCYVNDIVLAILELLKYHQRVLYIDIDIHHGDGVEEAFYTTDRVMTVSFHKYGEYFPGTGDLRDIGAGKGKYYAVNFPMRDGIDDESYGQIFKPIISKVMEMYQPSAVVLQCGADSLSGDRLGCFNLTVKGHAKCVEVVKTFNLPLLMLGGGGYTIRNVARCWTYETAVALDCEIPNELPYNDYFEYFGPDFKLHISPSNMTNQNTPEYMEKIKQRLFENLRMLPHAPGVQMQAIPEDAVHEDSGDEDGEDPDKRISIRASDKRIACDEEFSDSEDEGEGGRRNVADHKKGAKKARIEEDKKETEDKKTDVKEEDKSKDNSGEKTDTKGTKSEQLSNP
Histone deacetylase 5, sequence (Q9UQL6 whole entry): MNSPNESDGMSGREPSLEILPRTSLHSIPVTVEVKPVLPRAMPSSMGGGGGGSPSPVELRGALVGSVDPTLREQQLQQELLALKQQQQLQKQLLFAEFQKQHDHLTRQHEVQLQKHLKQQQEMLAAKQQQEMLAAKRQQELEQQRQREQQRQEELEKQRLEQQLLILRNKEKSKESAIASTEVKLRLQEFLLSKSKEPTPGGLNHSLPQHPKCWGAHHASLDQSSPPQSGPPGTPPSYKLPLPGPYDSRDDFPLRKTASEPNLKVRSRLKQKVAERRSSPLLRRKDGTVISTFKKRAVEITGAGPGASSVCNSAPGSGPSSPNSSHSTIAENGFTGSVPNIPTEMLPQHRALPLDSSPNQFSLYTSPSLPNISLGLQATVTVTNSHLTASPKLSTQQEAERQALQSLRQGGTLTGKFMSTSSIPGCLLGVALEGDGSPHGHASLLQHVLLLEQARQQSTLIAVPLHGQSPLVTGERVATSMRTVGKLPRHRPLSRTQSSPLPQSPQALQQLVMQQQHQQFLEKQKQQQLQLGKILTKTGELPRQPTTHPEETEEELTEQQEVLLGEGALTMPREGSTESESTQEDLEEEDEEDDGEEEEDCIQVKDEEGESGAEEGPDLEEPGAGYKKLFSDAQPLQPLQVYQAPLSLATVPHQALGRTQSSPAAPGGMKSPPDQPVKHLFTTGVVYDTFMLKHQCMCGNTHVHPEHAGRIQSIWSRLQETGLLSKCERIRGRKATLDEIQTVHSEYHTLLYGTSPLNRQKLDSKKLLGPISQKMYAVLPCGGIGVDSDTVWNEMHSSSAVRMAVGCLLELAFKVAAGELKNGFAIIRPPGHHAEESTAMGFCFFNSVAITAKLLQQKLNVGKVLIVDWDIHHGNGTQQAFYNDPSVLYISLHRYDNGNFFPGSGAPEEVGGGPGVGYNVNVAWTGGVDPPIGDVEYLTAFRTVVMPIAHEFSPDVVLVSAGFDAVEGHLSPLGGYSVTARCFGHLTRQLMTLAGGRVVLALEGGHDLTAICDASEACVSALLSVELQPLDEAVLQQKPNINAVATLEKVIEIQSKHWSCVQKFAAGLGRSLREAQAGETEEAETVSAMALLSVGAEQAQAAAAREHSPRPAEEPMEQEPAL
Histone deacetylase 1, sequence (Q13547 whole entry): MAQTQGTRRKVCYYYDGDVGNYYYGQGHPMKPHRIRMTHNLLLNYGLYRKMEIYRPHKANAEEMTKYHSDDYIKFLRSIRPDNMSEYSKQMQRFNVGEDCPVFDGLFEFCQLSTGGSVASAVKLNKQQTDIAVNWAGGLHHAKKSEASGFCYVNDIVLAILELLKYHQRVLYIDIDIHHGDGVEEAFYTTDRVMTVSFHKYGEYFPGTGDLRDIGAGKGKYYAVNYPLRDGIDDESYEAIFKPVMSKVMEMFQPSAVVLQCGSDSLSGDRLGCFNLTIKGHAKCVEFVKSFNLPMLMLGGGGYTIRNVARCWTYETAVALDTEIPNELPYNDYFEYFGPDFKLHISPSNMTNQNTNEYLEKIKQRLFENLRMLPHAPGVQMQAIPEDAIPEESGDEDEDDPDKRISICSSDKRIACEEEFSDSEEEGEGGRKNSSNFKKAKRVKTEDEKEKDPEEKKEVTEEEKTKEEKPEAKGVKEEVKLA

pIC50 [1]	pIC50 [2]	pIC50 [3]	pIC50 [4]	pIC50 [5]	pIC50 [6]	pIC50 [7]	pIC50 [8]	pIC50 [9]	SMILES
< 4.00	< 4.00	< 4.00	< 4.00	< 4.00	< 4.00	< 4.00	< 4.00	< 4.00	CC(=O)Nc1ccc(C(O)CSc2nc(C)cc(O)n2)cc1 (stereo not given)
< 4.00	< 4.00	< 4.00	< 4.00	< 4.00	< 4.00	< 4.00	< 4.00	< 4.00	CC(=O)N(C)c1ccc(C(=O)CSc2nc(C)cc(O)n2)cc1
< 4.00	< 4.00	< 4.00	< 4.00	< 4.00	< 4.00	< 4.00	< 4.00	< 4.00	CC(=O)Nc1ccc(CSc2nc(C)cc(O)n2)cc1
< 4.00	< 4.00	< 4.00	< 4.00	< 4.00	4.97	< 4.00	< 4.00	< 4.00	Cc1cc(=O)[nH]c(SCC(=O)c2ccc(NC(=O)c3ccccc3)cc2)n1
< 4.00	< 4.00	< 4.00	< 4.00	< 4.00	< 4.00	< 4.00	< 4.00	< 4.00	Cc1cc(=O)[nH]c(SCC(=O)NCCCCCCc2ccccc2)n1
< 4.00	< 4.00	< 4.00	< 4.00	< 4.00	< 4.00	< 4.00	< 4.00	< 4.00	COc1cc(C)nc(SCC(=O)c2ccc(NC(C)=O)cc2)n1
< 4.00	< 4.00	< 4.00	< 4.00	< 4.00	< 4.00	< 4.00	< 4.00	< 4.00	CC(=O)Nc1ccc(C(=O)CSc2cccc(O)c2)cc1
< 4.00	< 4.00	< 4.00	< 4.00	< 4.00	< 4.00	< 4.00	< 4.00	< 4.00	COC(=O)CSc1nc(C)cc(=O)[nH]1
< 4.00	< 4.00	< 4.00	< 4.00	< 4.00	< 4.00	< 4.00	< 4.00	< 4.00	Cc1cc(O)nc(SCC(=O)NCCc2ccccc2)n1
4.08	4.17	4.06	< 4.00	< 4.00	4.89	< 4.00	< 4.00	< 4.00	Cc1cc(O)nc(SCC(=O)c2ccc(Cl)cc2)n1
< 4.00	< 4.00	< 4.00	< 4.00	< 4.00	< 4.00	< 4.00	< 4.00	< 4.00	CC(=O)Nc1ccc(C(=O)COc2cc(C)cc(=O)[nH]2)cc1
< 4.00	< 4.00	< 4.00	< 4.00	< 4.00	< 4.00	4.86	< 4.00	< 4.00	Cc1cc(O)nc(SCC(=O)c2ccccc2)n1
< 4.00	< 4.00	< 4.00	< 4.00	< 4.00	4.40	< 4.00	< 4.00	< 4.00	Cc1cc(=O)[nH]c(SCC(=O)c2ccc(O)cc2)n1
< 4.00	< 4.00	< 4.00	< 4.00	< 4.00	4.22	< 4.00	< 4.00	< 4.00	COc1ccc(C(=O)CSc2nc(C)cc(O)n2)cc1
< 4.00	< 4.00	< 4.00	< 4.00	< 4.00	< 4.00	< 4.00	< 4.00	< 4.00	CC(=O)Nc1ccc(C(=O)CSc2nccc(C)n2)cc1
< 4.00	< 4.00	< 4.00	< 4.00	< 4.00	< 4.00	< 4.00	< 4.00	< 4.00	Cc1cc(O)nc(SCC(=O)C(C)(C)C)n1
< 4.00	< 4.00	< 4.00	< 4.00	< 4.00	< 4.00	< 4.00	< 4.00	< 4.00	CC(=O)Nc1ccc(C(=O)CSc2nc(C)cc(C)n2)cc1
< 4.00	< 4.00	< 4.00	< 4.00	< 4.00	< 4.00	< 4.00	< 4.00	< 4.00	Cc1cc(=O)[nH]c(SCC(=O)NCCCCc2ccccc2)n1
< 4.00	< 4.00	< 4.00	4.27	4.78	4.06	–	< 4.00	4.93	CC(=O)Nc1ccc(C(=O)COc2nc(C)cc(O)n2)cc1
